# How the values were obtained:
# Format in all cases: functional
# [1] = system: Staphylococcus aureus; assay: Antimicrobial activity against Staphylococcus aureus ATCC 25923 assessed as growth inhibition rate at 5.8 mg/l after 72 hr by spectrophotometry; settings: ATCC 25923, 72 h, read-out: GI
# [2] = system: Salmonella typhimurium; assay: Antimicrobial activity against Salmonella enterica subsp. enterica serovar Typhimurium ATCC 14028 assessed as growth inhibition rate at 5.8 mg/l after 72 hr by spectrophotometry; settings: ATCC 14028, 72 h, read-out: GI
# [3] = system: Listeria monocytogenes; assay: Antimicrobial activity against Listeria monocytogenes ATCC 19111 assessed as growth inhibition rate at 5.8 mg/l after 72 hr by spectrophotometry; settings: ATCC 19111, 72 h, read-out: GI
# How it was run: (§1)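 L. monocytogenes was grown at 30 °C in tryptic soy broth, subcultured for 18 h, and exposed to pure volatile compounds (>95% purity). Growth was followed by Bioscreen C optical density every 24 h for 72 h against a 10% Tween 80 control.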
# [4] = system: Escherichia coli; assay: Antimicrobial activity against Escherichia coli O157:H7 ATCC 43894 assessed as growth inhibition rate at 5.8 mg/l after 72 hr by spectrophotometry; settings: O157:H7 ATCC 43894, 72 h, read-out: GI
# [5] = system: Vibrio parahaemolyticus; assay: Antimicrobial activity against Vibrio parahaemolyticus ATCC 33844 assessed as growth inhibition rate at 5.8 mg/l after 72 hr by spectrophotometry; settings: ATCC 33844, 72 h, read-out: GI
# [6] = system: Bacillus cereus; assay: Antimicrobial activity against Bacillus cereus ATCC 11778 assessed as growth inhibition rate at 5.8 mg/l after 72 hr by spectrophotometry; settings: ATCC 11778, 72 h, read-out: GI
# How it was run: (§2)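 Pure volatile compounds (purity >95%; one at 90%) were tested against B. cereus ATCC 11778. The strain was grown at 30 °C in nutrient broth for 24 h, then subcultured for 18 h. Optical density was read in a Bioscreen C every 24 h for 72 h, with 10% Tween 80 as the control.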
# [7] = system: Listeria monocytogenes; assay: Antimicrobial activity against Listeria monocytogenes ATCC 19111 assessed as growth inhibition rate at 4.44 mg/l after 72 hr by spectrophotometry; settings: ATCC 19111, 72 h, read-out: GI; how it was run: as §1
# [8] = system: Staphylococcus aureus; assay: Antimicrobial activity against Staphylococcus aureus ATCC 25923 assessed as growth inhibition rate at 4.44 mg/l after 72 hr by spectrophotometry; settings: ATCC 25923, 72 h, read-out: GI
# [9] = system: Bacillus cereus; assay: Antimicrobial activity against Bacillus cereus ATCC 11778 assessed as growth inhibition rate at 4.44 mg/l after 72 hr by spectrophotometry; settings: ATCC 11778, 72 h, read-out: GI; how it was run: as §2
# [10] = system: Escherichia coli; assay: Antimicrobial activity against Escherichia coli O157:H7 ATCC 43894 assessed as growth inhibition rate at 4.44 mg/l after 72 hr by spectrophotometry; settings: O157:H7 ATCC 43894, 72 h, read-out: GI
# [11] = system: Vibrio parahaemolyticus; assay: Antimicrobial activity against Vibrio parahaemolyticus ATCC 33844 assessed as growth inhibition rate at 4.44 mg/l after 72 hr by spectrophotometry; settings: ATCC 33844, 72 h, read-out: GI
# [12] = system: Salmonella typhimurium; assay: Antimicrobial activity against Salmonella enterica subsp. enterica serovar Typhimurium ATCC 14028 assessed as growth inhibition rate at 4.44 mg/l after 72 hr by spectrophotometry; settings: ATCC 14028, 72 h, read-out: GI
# How it was run: (§3)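 Salmonella Typhimurium ATCC 14028 grown in nutrient broth at 30 °C, precultured 24 h, then subcultured 1:100 for 18 h before testing. Single volatile compounds (>95% pure) were added. OD was read every 24 h over 72 h in a Bioscreen C, with 10% Tween 80 as the comparison control.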
# [13] = system: Vibrio parahaemolyticus; assay: Antimicrobial activity against Vibrio parahaemolyticus ATCC 33844 assessed as growth inhibition rate at 1.72 mg/l after 72 hr by spectrophotometry; settings: ATCC 33844, 72 h, read-out: GI
# [14] = system: Staphylococcus aureus; assay: Antimicrobial activity against Staphylococcus aureus ATCC 25923 assessed as growth inhibition rate at 1.72 mg/l after 72 hr by spectrophotometry; settings: ATCC 25923, 72 h, read-out: GI
# [15] = system: Listeria monocytogenes; assay: Antimicrobial activity against Listeria monocytogenes ATCC 19111 assessed as growth inhibition rate at 1.72 mg/l after 72 hr by spectrophotometry; settings: ATCC 19111, 72 h, read-out: GI; how it was run: as §1
# [16] = system: Bacillus cereus; assay: Antimicrobial activity against Bacillus cereus ATCC 11778 assessed as growth inhibition rate at 1.72 mg/l after 72 hr by spectrophotometry; settings: ATCC 11778, 72 h, read-out: GI; how it was run: as §2
# [17] = system: Salmonella typhimurium; assay: Antimicrobial activity against Salmonella enterica subsp. enterica serovar Typhimurium ATCC 14028 assessed as growth inhibition rate at 1.72 mg/l after 72 hr by spectrophotometry; settings: ATCC 14028, 72 h, read-out: GI; how it was run: as §3
# [18] = system: Escherichia coli; assay: Antimicrobial activity against Escherichia coli O157:H7 ATCC 43894 assessed as growth inhibition rate at 1.72 mg/l after 72 hr by spectrophotometry; settings: O157:H7 ATCC 43894, 72 h, read-out: GI
# [19] = system: Vibrio parahaemolyticus; assay: Antimicrobial activity against Vibrio parahaemolyticus ATCC 33844 assessed as growth inhibition rate at 6.32 mg/l after 72 hr by spectrophotometry; settings: ATCC 33844, 72 h, read-out: GI
# [20] = system: Salmonella typhimurium; assay: Antimicrobial activity against Salmonella enterica subsp. enterica serovar Typhimurium ATCC 14028 assessed as growth inhibition rate at 6.32 mg/l after 72 hr by spectrophotometry; settings: ATCC 14028, 72 h, read-out: GI
# [21] = system: Staphylococcus aureus; assay: Antimicrobial activity against Staphylococcus aureus ATCC 25923 assessed as growth inhibition rate at 6.32 mg/l after 72 hr by spectrophotometry; settings: ATCC 25923, 72 h, read-out: GI
# [22] = system: Listeria monocytogenes; assay: Antimicrobial activity against Listeria monocytogenes ATCC 19111 assessed as growth inhibition rate at 6.32 mg/l after 72 hr by spectrophotometry; settings: ATCC 19111, 72 h, read-out: GI; how it was run: as §1
# [23] = system: Escherichia coli; assay: Antimicrobial activity against Escherichia coli O157:H7 ATCC 43894 assessed as growth inhibition rate at 6.32 mg/l after 72 hr by spectrophotometry; settings: O157:H7 ATCC 43894, 72 h, read-out: GI
# [24] = system: Bacillus cereus; assay: Antimicrobial activity against Bacillus cereus ATCC 11778 assessed as growth inhibition rate at 6.32 mg/l after 72 hr by spectrophotometry; settings: ATCC 11778, 72 h, read-out: GI; how it was run: as §2
# [25] = system: Vibrio parahaemolyticus; assay: Antimicrobial activity against Vibrio parahaemolyticus ATCC 33844 assessed as growth inhibition rate at 13.04 mg/l after 72 hr by spectrophotometry; settings: ATCC 33844, 72 h, read-out: GI
# [26] = system: Escherichia coli; assay: Antimicrobial activity against Escherichia coli O157:H7 ATCC 43894 assessed as growth inhibition rate at 13.04 mg/l after 72 hr by spectrophotometry; settings: O157:H7 ATCC 43894, 72 h, read-out: GI
# [27] = system: Salmonella typhimurium; assay: Antimicrobial activity against Salmonella enterica subsp. enterica serovar Typhimurium ATCC 14028 assessed as growth inhibition rate at 13.04 mg/l after 72 hr by spectrophotometry; settings: ATCC 14028, 72 h, read-out: GI; how it was run: as §3
# [28] = system: Bacillus cereus; assay: Antimicrobial activity against Bacillus cereus ATCC 11778 assessed as growth inhibition rate at 13.04 mg/l after 72 hr by spectrophotometry; settings: ATCC 11778, 72 h, read-out: GI; how it was run: as §2
# [29] = system: Listeria monocytogenes; assay: Antimicrobial activity against Listeria monocytogenes ATCC 19111 assessed as growth inhibition rate at 13.04 mg/l after 72 hr by spectrophotometry; settings: ATCC 19111, 72 h, read-out: GI; how it was run: as §1
# [30] = system: Staphylococcus aureus; assay: Antimicrobial activity against Staphylococcus aureus ATCC 25923 assessed as growth inhibition rate at 13.04 mg/l after 72 hr by spectrophotometry; settings: ATCC 25923, 72 h, read-out: GI
structure (smiles),measurement,setting,value
C=CC(O)CC (stereo not given),inhibition of growth at 5.8 µg/mL,[1],2.4%
same,inhibition of growth at 5.8 µg/mL,[2],5%
same,inhibition of growth at 5.8 µg/mL,[3],0.4%
same,inhibition of growth at 5.8 µg/mL,[4],0%
same,inhibition of growth at 5.8 µg/mL,[5],1.9%
same,inhibition of growth at 5.8 µg/mL,[6],9.3%
CC1=CC[C@@H]2C[C@H]1C2(C)C [1R-(+)-ALPHA-PINENE],inhibition of growth at 4.44 µg/mL,[7],0%
same,inhibition of growth at 4.44 µg/mL,[8],20.8%
same,inhibition of growth at 4.44 µg/mL,[9],0%
same,inhibition of growth at 4.44 µg/mL,[10],0%
same,inhibition of growth at 4.44 µg/mL,[11],10.7%
same,inhibition of growth at 4.44 µg/mL,[12],5.2%
"CCC(=O)C(C)=O [2,3-PENTANEDIONE]",inhibition of growth at 1.72 µg/mL,[13],39.3%
same,inhibition of growth at 1.72 µg/mL,[14],47.4%
same,inhibition of growth at 1.72 µg/mL,[15],26.2%
same,inhibition of growth at 1.72 µg/mL,[16],26.9%
same,inhibition of growth at 1.72 µg/mL,[17],25.5%
same,inhibition of growth at 1.72 µg/mL,[18],9.6%
CCCCCC(=O)CC [3-OCTANONE],inhibition of growth at 6.32 µg/mL,[19],0%
same,inhibition of growth at 6.32 µg/mL,[20],5.1%
same,inhibition of growth at 6.32 µg/mL,[21],5.2%
same,inhibition of growth at 6.32 µg/mL,[22],0%
same,inhibition of growth at 6.32 µg/mL,[23],3.1%
same,inhibition of growth at 6.32 µg/mL,[24],0%
C=C1CC[C@@H]2C[C@H]1C2(C)C [(+)-BETA-PINENE],inhibition of growth at 13.04 µg/mL,[25],45.1%
same,inhibition of growth at 13.04 µg/mL,[26],3.4%
same,inhibition of growth at 13.04 µg/mL,[27],14.9%
same,inhibition of growth at 13.04 µg/mL,[28],0%
same,inhibition of growth at 13.04 µg/mL,[29],2.8%
same,inhibition of growth at 13.04 µg/mL,[30],17.6%

# — ChEMBL document CHEMBL3046951, “Volatile constituents from the leaves of Callicarpa japonica Thunb. and their antibacterial activities” (2004)
